Laboratory results from ChEMBL document CHEMBL1828561, “Identification of a potent and selective free fatty acid receptor 1 (FFA1/GPR40) agonist with favorable physicochemical and in vitro ADME properties” (J Med Chem, 2011).
The source made the active and inactive calls. The calls are words filed in the database; no cut-off is given here.

Experiments:
1321-N1 [1] = assay: Selectivity for human FFA1 receptor expressed in human 1321N1 cells over AT1 receptor; type: cell-based
1321-N1 [2] = assay: Selectivity for human FFA1 receptor expressed in human 1321N1 cells over Ca2+ channel; type: cell-based
1321-N1 [3] = assay: Selectivity for human FFA1 receptor expressed in human 1321N1 cells over M1 receptor; type: cell-based
[4] = Octanol-phosphate buffer partition coefficient, log D of the compound at pH 7.4 by HPLC analysis; type: physicochemical
1321-N1 [5] = assay: Selectivity for human FFA1 receptor expressed in human 1321N1 cells over Na+ channel; type: cell-based
1321-N1 [6] = assay: Selectivity for human FFA1 receptor expressed in human 1321N1 cells over Y2 receptor; type: cell-based
1321-N1 [7] = assay: Selectivity for human FFA1 receptor expressed in human 1321N1 cells over Cl- channel; type: cell-based
1321-N1 [8] = assay: Selectivity for human FFA1 receptor expressed in human 1321N1 cells over B2 receptor; type: cell-based
1321-N1 [9] = assay: Selectivity for human FFA1 receptor expressed in human 1321N1 cells over 5HT2B receptor; type: cell-based
CYP3A4 = CYP3A4 (Homo sapiens, UniProt P08684); assay: Inhibition of CYP3A4 at 10 uM; type: ADME
1321-N1 [10] = assay: Selectivity for human FFA1 receptor expressed in human 1321N1 cells over 5HT5a receptor; type: cell-based
CYP1A2 = molecular target: T1, CYP1A2 (Homo sapiens, UniProt P05177); assay: Inhibition of CYP1A2 at 10 uM; type: ADME
T1 sequence (P05177 whole entry): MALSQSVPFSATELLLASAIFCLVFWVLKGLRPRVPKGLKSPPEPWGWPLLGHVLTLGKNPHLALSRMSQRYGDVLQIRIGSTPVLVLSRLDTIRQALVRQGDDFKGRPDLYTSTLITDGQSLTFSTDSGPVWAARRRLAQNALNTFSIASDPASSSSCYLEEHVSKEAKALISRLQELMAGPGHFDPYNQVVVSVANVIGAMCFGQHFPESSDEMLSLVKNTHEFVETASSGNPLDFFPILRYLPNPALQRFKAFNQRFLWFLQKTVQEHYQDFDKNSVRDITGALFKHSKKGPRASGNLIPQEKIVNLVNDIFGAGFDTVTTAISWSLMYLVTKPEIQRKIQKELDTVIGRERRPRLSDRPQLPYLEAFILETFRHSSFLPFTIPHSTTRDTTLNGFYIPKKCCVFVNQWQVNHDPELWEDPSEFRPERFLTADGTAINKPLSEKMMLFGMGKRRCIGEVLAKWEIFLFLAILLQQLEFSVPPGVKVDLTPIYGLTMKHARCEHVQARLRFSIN

[11] = Chemical stability of the compound in PBS at 37 degC for 12 days; type: physicochemical; settings: read-out: Stability
How it was run: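 Stability followed in PBS at 37 °C over 12 days.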

1321-N1 [12] = assay: Selectivity for human FFA1 receptor expressed in human 1321N1 cells over 5HT6 receptor; type: cell-based
1321-N1 [13] = assay: Selectivity for human FFA1 receptor expressed in human 1321N1 cells over alpha2 receptor; type: cell-based
1321-N1 [14] = assay: Selectivity for human FFA1 receptor expressed in human 1321N1 cells over sst receptor; type: cell-based
1321-N1 [15] = assay: Selectivity for human FFA1 receptor expressed in human 1321N1 cells over TP receptor; type: cell-based
1321-N1 [16] = assay: Selectivity for human FFA1 receptor expressed in human 1321N1 cells over kappa receptor; type: cell-based
HEK293 [17] = assay: Selectivity for human FFA1 receptor expressed in human 1321N1 cells over human FFA2 receptor expressed in HEK293 cells at 10 uM; type: cell-based
1321-N1 [18] = assay: Selectivity for human FFA1 receptor expressed in human 1321N1 cells over CB1 receptor; type: cell-based
[19] = molecular target: Free fatty acid receptor 1 (Homo sapiens, UniProt O14842); assay: Agonist activity at human FFA1 receptor expressed in human 1321N1 cells assessed as calcium mobilization by fluorescence spectrophotometry; type: functional, cell-based
1321-N1 [20] = assay: Selectivity for human FFA1 receptor expressed in human 1321N1 cells over Delta2 receptor; type: cell-based
[21] = molecular target: Free fatty acid receptor 1 (Rattus norvegicus) (UniProt Q8K3T4); assay: Agonist activity at FFA1 receptor in rat INS-1E cells assessed as increase in glucose-stimulated insulin production at 10 uM after 1 hr by radioimmunoassay in presence of 2.8 mM glucose; type: functional, cell-based
How it was run: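 Rat INS-1E cells seeded at 100 000 cells/mL in 24-well plates for 2 days. Incubated 1 h at 37 °C in pH 7.4 HEPES-bicarbonate saline with 1 mM CaCl2 and 0.5 g/L fatty-acid-free BSA plus test substance. Secreted insulin and acid-ethanol-extracted content measured by radioimmunoassay. Mean ± SE, n = 8.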

HEK293 [22] = assay: Selectivity for human FFA1 receptor expressed in human 1321N1 cells over human FFA3 receptor expressed in HEK293 cells at 10 uM; type: cell-based
[23] = Inhibition of P-glycoprotein at 100 uM
How it was run: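 P-glycoprotein inhibition tested at 100 μM compound.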

1321-N1 [24] = assay: Selectivity for human FFA1 receptor expressed in human 1321N1 cells over GAL2 receptor; type: cell-based
1321-N1 [25] = assay: Selectivity for human FFA1 receptor expressed in human 1321N1 cells over M2 receptor; type: cell-based
1321-N1 [26] = assay: Selectivity for human FFA1 receptor expressed in human 1321N1 cells over MC4 receptor; type: cell-based
1321-N1 [27] = assay: Selectivity for human FFA1 receptor expressed in human 1321N1 cells over dopamine transporter; type: cell-based
1321-N1 [28] = assay: Selectivity for human FFA1 receptor expressed in human 1321N1 cells over Y1 receptor; type: cell-based
1321-N1 [29] = assay: Selectivity for human FFA1 receptor expressed in human 1321N1 cells over D1 receptor; type: cell-based
[30] = Apparent permeability across methotrexate treated human HT-29 cells; type: ADME, cell-based
How it was run: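 HT29-MTX mucus-producing cells, passage 32, grown 23 days (TEER > 750 Ω cm²). Compound at 100 μM (10 mM DMSO stock diluted 1:100 in buffer). […] Non-permeated drug measured for recovery. Monolayer integrity checked by 20 μM carboxyfluorescein after 1 h and TEER.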

1321-N1 [31] = assay: Selectivity for human FFA1 receptor expressed in human 1321N1 cells over ETA receptor; type: cell-based
1321-N1 [32] = assay: Selectivity for human FFA1 receptor expressed in human 1321N1 cells over beta2 receptor; type: cell-based
[33] = Apparent permeability from apical to basolateral side of human Caco2/TC7 cells; type: ADME, cell-based; settings: Caco-2
How it was run: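 Caco-2 TC7 monolayers, apical to basolateral transport at pH 6.5 apical/7.4 basolateral.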

1321-N1 [34] = assay: Selectivity for human FFA1 receptor expressed in human 1321N1 cells over alpha1 receptor; type: cell-based
1321-N1 [35] = assay: Selectivity for human FFA1 receptor expressed in human 1321N1 cells over 5HT1B receptor; type: cell-based
1321-N1 [36] = assay: Selectivity for human FFA1 receptor expressed in human 1321N1 cells over GABA receptor; type: cell-based

Sequence of Free fatty acid receptor 1 (Rattus norvegicus) (Q8K3T4 whole entry): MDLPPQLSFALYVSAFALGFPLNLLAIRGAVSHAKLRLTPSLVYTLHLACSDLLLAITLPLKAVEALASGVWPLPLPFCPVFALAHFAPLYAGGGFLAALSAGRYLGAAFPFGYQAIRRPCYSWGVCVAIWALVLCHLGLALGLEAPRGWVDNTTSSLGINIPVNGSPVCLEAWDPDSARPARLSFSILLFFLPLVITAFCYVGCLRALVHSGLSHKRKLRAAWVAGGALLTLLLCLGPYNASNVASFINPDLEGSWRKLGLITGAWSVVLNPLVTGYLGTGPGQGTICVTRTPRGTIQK
Sequence of Free fatty acid receptor 1 (O14842 whole entry): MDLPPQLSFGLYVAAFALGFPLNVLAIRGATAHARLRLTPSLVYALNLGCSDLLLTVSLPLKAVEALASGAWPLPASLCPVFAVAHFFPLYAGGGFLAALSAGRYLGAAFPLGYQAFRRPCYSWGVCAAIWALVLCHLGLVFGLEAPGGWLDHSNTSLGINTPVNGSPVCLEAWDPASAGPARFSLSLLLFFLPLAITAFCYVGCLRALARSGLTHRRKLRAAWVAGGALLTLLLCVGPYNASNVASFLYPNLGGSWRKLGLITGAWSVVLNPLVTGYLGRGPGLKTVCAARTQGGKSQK
Sequence of CYP3A4 (P08684 whole entry): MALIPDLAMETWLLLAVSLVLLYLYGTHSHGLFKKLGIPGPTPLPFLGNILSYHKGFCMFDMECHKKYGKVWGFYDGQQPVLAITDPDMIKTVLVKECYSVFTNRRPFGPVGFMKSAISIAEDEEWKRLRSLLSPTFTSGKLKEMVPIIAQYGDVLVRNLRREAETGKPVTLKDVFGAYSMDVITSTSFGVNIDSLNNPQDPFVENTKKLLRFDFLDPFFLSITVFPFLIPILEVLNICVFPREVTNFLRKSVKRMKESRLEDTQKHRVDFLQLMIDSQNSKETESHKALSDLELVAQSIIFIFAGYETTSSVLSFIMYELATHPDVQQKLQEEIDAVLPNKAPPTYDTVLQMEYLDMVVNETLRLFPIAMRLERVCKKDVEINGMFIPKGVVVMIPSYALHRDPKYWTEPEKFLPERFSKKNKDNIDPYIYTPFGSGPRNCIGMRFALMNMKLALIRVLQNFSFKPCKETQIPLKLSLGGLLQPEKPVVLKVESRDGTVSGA

SMILES: O=C(O)CCc1ccc(C#Cc2cc(Cl)nc(Cl)c2)cc1
- Selectivity ratio (1321-N1 [1]): > 100
- Selectivity ratio (1321-N1 [2]): > 100
- Selectivity ratio (1321-N1 [3]): > 100
- logD [4]: 1.97
- Selectivity ratio (1321-N1 [5]): > 100
- Selectivity ratio (1321-N1 [6]): > 100
- Selectivity ratio (1321-N1 [7]): > 100
- Selectivity ratio (1321-N1 [8]): > 100
- Selectivity ratio (1321-N1 [9]): > 100
- inhibition at 10 µM (CYP3A4): 5%
- Selectivity ratio (1321-N1 [10]): > 100
- inhibition at 10 µM (CYP1A2): -7%
- remaining at 288 h [11]: 99.9%
- Selectivity ratio (1321-N1 [12]): > 100
- Selectivity ratio (1321-N1 [13]): > 100
- Selectivity ratio (1321-N1 [14]): > 100
- Selectivity ratio (1321-N1 [15]): > 100
- Selectivity ratio (1321-N1 [16]): > 100
- Selectivity ratio (HEK293 [17]): > 100
- Selectivity ratio (1321-N1 [18]): > 100
- EC50 [19]: 40.7 nM
- Selectivity ratio (1321-N1 [20]): > 100
- Activity [21]: inactive
- Selectivity ratio (HEK293 [22]): > 100
- inhibition [23]: -1.9%
- Selectivity ratio (1321-N1 [24]): > 100
- Selectivity ratio (1321-N1 [25]): > 100
- Selectivity ratio (1321-N1 [26]): > 100
- Selectivity ratio (1321-N1 [27]): > 100
- Selectivity ratio (1321-N1 [28]): > 100
- Selectivity ratio (1321-N1 [29]): > 100
- Papp [30]: 16.4 ×10⁻⁶ cm/s
- Selectivity ratio (1321-N1 [31]): > 100
- Selectivity ratio (1321-N1 [32]): > 100
- Papp A→B [33]: 112 ×10⁻⁶ cm/s
- Selectivity ratio (1321-N1 [34]): > 100
- Selectivity ratio (1321-N1 [35]): > 100
- Selectivity ratio (1321-N1 [36]): > 100
